In brackets after ≈: the same amount, converted by molar mass. Activity calls are given as the source filed them. The calls are words filed in the database; no cut-off is given here.
Assays:
Rattus norvegicus [1] = test: Antithrombotic activity in po dosed pentobarbital anesthetized rat assessed as reduction in FeCl2-induced thrombus weight administered 1 hr prior to FeCl2 challenge
Liver microsome [2] = test: Metabolic stability in rat liver microsomes assessed as compound remaining; type: ADME
In short: (§1)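 Liver microsome stability: percent of compound remaining after incubation with […] (3 µM microsomes in some cases).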

Liver microsome [3] = test: Metabolic stability in human liver microsomes assessed as compound remaining; type: ADME; in short: as §1
Platelet = test: Inhibition of ADP-induced platelet aggregation in platelet-rich human plasma; type: functional
In short: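 Human platelet-rich plasma; aggregation triggered by 10 µM ADP; IC50 determined.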

P2Y purinoceptor 1 = P2Y purinoceptor 1 (Homo sapiens, UniProt P47900); test: Antagonist activity at P2Y1 receptor in human platelets by FLIPR assay in presence of 2-methylthio-ADP
In short: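 Washed human platelets with endogenous P2Y1; calcium signalling read by FLIPR with reduced protein (~0.1% BSA); agonist 2-methylthio-ADP at 1 µM; IC50 given as mean ± SD.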

[4] = Plasma protein binding in rat; type: ADME, cell-free; details: read-out: PPB (converted)
Blood [5] = test: Drug uptake in rat blood at 3 mg/kg, po; type: ADME, organism-based; design: dose 3 mg/kg, route oral; details: in vivo, read-out: Drug uptake
Rattus norvegicus [6] = test: Toxicity in rat assessed as prolongation of cuticle bleeding time at 10 mg/kg, po relative to control; type: organism-based; design: dose 10 mg/kg, route oral; details: in vivo
In short: (§2)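 Pentobarbital-anesthetized rats dosed by oral gavage 1 h before bleeding-time induction. Vehicle was 1 ml/kg of 10% N,N-dimethylacetamide/90% dextrose 5% water, and compound was given at 0.3, 1, 3 and 10 mg/kg. Cuticle and mesenteric bleeding times were measured and expressed as fold prolongation relative to vehicle. Group sizes were indicated per group.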

[7] = Aqueous solubility of the compound at pH 6.5; type: physicochemical; details: aqueous medium
In short: (§3)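 Aqueous solubility taken on crystalline material: free base at pH 6.5, mono-methanesulfonic acid salt at pH 3.9.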

Rattus norvegicus [8] = test: Antiplatelet activity in pentobarbital anesthetized rat assessed as reduction in platelet aggregation at 10 mg/kg, po; type: functional; design: scale not given: the % may be the effect or the level left
In short: (§4)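 Pentobarbital-anesthetized rats; vehicle (1 ml/kg of 10% N,N-dimethylacetamide/90% dextrose 5% water) or 0.3, 1, 3, 10 mg/kg by oral gavage 1 h before FeCl2-induced carotid thrombosis or cuticle/mesenteric bleeding time. End points were thrombus weight and blood flow. Blood was drawn at the end of the thrombosis protocol for ex vivo aggregation. ID50 values derived; SEM reported.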

[9] = Half life in dog at 0.2 mg/kg, iv and 5 mg/kg, po; type: ADME, organism-based, Canis lupus familiaris; details: in vivo
In short: (§5)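 Dog and cynomolgus PK used the methanesulfonic acid salt at 0.2 mg/kg IV and 5 mg/kg PO; clearance, Vdss, half-life and oral bioavailability determined.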

Plasma [10] = test: Plasma concentration in rabbit at 30 mg/kg, iv; type: ADME, organism-based, Oryctolagus cuniculus; design: dose 30 mg/kg, route intravenous; details: in vivo
In short: (§6)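 Anesthetized rabbits given IV doses of 3, 10 and 30 mg/kg in increasing order; plasma concentrations measured; PR, QRS and QTc intervals read by surface ECG.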

Oryctolagus cuniculus [11] = test: Cardiotoxicity in rabbit assessed as increase in QTc at 10 to 30 mg/kg, iv by surface electrocardiography; type: toxicity, organism-based; design: dose 10-30 mg/kg, route intravenous; details: in vivo; in short: as §6
Rattus norvegicus [12] = test: Ex vivo inhibition of platelet aggregation in po dosed pentobarbital anesthetized rat administered 1 hr prior to FeCl2 challenge; type: functional; in short: as §4
[13] = Half life in cynomolgus monkey at 0.2 mg/kg, iv and 5 mg/kg, po; type: ADME, organism-based, Macaca fascicularis; details: in vivo; in short: as §5
Oryctolagus cuniculus [14] = test: Cardiotoxicity in rabbit assessed as PR interval at 3 to 30 mg/kg, iv by surface electrocardiography; type: toxicity, organism-based; design: dose 3-30 mg/kg, route intravenous; details: in vivo; in short: as §6
Rattus norvegicus [15] = test: Toxicity in po dosed pentobarbital anesthetized rat assessed as prolongation of bleeding time measured after 1 hr; type: organism-based; details: in vivo; in short: as §4
Plasma [16] = test: Plasma concentration in rabbit at 3 mg/kg, iv; type: ADME, organism-based, Oryctolagus cuniculus; design: dose 3 mg/kg, route intravenous; details: in vivo; in short: as §6
P2Y purinoceptor 2 = P2Y purinoceptor 2 (Homo sapiens, UniProt P41231); test: Antagonist activity at P2Y2 receptor (unknown origin)
[17] = Plasma protein binding in human; type: ADME, cell-free; details: read-out: PPB (converted)
[18] = Volume of distribution at steady state in dog at 0.2 mg/kg, iv and 5 mg/kg, po; type: ADME, organism-based, Canis lupus familiaris; details: in vivo, read-out: Vdss; in short: as §5
P2Y purinoceptor 12 = P2Y purinoceptor 12 (Homo sapiens, UniProt Q9H244); test: Antagonist activity at P2Y12 receptor (unknown origin)
Blood [19] = test: Drug uptake in rat blood at 1 mg/kg, po; type: ADME, organism-based; design: dose 1 mg/kg, route oral; details: in vivo, read-out: Drug uptake
[20] = Aqueous solubility of the compound at pH 3.9; type: physicochemical; details: aqueous medium, read-out: Activity; in short: as §3
Rattus norvegicus [21] = test: Antithrombotic activity in pentobarbital anesthetized rat assessed as preservation of blood flow at 10 mg/kg, po administered 1 hr prior to FeCl2 challenge; type: functional, organism-based; design: dose 10 mg/kg; in short: as §4
Rattus norvegicus [22] = test: Toxicity in rat assessed as prolongation of mesentric bleeding time at 10 mg/kg, po relative to control; type: organism-based; design: dose 10 mg/kg, route oral; details: in vivo; in short: as §2
[23] = Volume of distribution at steady state in cynomolgus monkey at 0.2 mg/kg, iv and 5 mg/kg, po; type: ADME, organism-based, Macaca fascicularis; details: in vivo, read-out: Vdss; in short: as §5
Blood [24] = test: Drug uptake in rat blood at 0.3 mg/kg, po; type: ADME, organism-based; design: dose 0.3 mg/kg, route oral; details: in vivo, read-out: Drug uptake
Rattus norvegicus [25] = test: Antithrombotic activity in pentobarbital anesthetized rat assessed as reduction in FeCl2-induced thrombus weight at 10 mg/kg, po administered 1 hr prior to FeCl2 challenge; type: functional; design: scale not given: the % may be the effect or the level left; in short: as §4
[26] = Plasma protein binding in rabbit; type: ADME, cell-free, Oryctolagus cuniculus; details: read-out: PPB (converted)
[27] = Clearance in dog at 0.2 mg/kg, iv and 5 mg/kg, po; type: ADME, organism-based, Canis lupus familiaris; details: in vivo; in short: as §5
Oryctolagus cuniculus [28] = test: Cardiotoxicity in rabbit assessed as QRS interval at 3 to 30 mg/kg, iv by surface electrocardiography; type: toxicity, organism-based; design: dose 3-30 mg/kg, route intravenous; details: in vivo; in short: as §6
[29] = Oral bioavailability in cynomolgus monkey at 5 mg/kg; type: ADME, organism-based, Macaca fascicularis; details: in vivo; in short: as §5
Plasma [30] = test: Plasma concentration in rabbit at 10 mg/kg, iv; type: ADME, organism-based, Oryctolagus cuniculus; design: dose 10 mg/kg, route intravenous; details: in vivo; in short: as §6
P2X purinoceptor 1 = target: T1, P2X purinoceptor 1 (Homo sapiens, UniProt P51575); test: Antagonist activity at P2X1 receptor (unknown origin) by FLIPR assay
T1 sequence (P51575 whole entry): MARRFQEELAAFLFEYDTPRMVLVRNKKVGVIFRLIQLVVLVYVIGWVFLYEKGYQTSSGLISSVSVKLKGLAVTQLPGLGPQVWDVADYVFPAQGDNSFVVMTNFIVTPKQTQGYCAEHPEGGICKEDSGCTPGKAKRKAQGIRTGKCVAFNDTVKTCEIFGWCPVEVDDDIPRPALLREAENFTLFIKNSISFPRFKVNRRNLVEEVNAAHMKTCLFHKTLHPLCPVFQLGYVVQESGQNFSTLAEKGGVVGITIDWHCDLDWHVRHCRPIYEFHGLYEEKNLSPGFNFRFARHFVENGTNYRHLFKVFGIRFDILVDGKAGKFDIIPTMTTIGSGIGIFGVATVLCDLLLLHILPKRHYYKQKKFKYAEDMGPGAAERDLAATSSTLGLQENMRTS

[31] = Clearance in cynomolgus monkey at 0.2 mg/kg, iv and 5 mg/kg, po; type: ADME, organism-based, Macaca fascicularis; details: in vivo; in short: as §5
hERG (KCNH2) = hERG (KCNH2) (Homo sapiens, UniProt Q12809); test: Inhibition of human ERG channel at 1 uM by patch clamp technique
In short: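 hERG current measured in vitro by patch clamp at 1 µM.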

Rattus norvegicus [32] = test: Antithrombotic activity in po dosed pentobarbital anesthetized rat assessed as maintainance of blood flow administered 1 hr prior to FeCl2 challenge; type: functional, organism-based; in short: as §4
[33] = Oral bioavailability in dog at 5 mg/kg; type: ADME, organism-based, Canis lupus familiaris; details: in vivo; in short: as §5
Blood [34] = test: Drug uptake in rat blood at 10 mg/kg, po; type: ADME, organism-based; design: dose 10 mg/kg, route oral; details: in vivo, read-out: Drug uptake

Chain of P2Y purinoceptor 1 (P47900 whole entry): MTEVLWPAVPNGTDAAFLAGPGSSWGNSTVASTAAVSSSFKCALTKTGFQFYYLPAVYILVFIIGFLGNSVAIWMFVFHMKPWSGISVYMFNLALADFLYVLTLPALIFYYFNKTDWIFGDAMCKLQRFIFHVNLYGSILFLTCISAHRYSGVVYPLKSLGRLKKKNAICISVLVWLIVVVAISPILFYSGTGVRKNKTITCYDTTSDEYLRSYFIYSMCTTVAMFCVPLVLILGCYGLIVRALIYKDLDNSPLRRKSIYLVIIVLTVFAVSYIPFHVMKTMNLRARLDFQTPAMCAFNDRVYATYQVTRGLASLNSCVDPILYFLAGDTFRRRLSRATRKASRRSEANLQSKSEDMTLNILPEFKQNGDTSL
Chain of P2Y purinoceptor 12 (Q9H244 whole entry): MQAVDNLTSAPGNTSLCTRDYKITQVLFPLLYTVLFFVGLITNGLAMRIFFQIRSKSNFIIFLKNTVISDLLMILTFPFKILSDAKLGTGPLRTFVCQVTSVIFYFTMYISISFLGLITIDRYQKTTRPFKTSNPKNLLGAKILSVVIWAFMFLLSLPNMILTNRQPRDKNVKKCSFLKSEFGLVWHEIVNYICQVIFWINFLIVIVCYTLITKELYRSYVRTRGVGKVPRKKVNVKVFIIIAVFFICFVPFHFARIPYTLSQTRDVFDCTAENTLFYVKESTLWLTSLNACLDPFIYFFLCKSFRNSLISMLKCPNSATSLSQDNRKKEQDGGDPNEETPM
Chain of P2Y purinoceptor 2 (P41231 whole entry): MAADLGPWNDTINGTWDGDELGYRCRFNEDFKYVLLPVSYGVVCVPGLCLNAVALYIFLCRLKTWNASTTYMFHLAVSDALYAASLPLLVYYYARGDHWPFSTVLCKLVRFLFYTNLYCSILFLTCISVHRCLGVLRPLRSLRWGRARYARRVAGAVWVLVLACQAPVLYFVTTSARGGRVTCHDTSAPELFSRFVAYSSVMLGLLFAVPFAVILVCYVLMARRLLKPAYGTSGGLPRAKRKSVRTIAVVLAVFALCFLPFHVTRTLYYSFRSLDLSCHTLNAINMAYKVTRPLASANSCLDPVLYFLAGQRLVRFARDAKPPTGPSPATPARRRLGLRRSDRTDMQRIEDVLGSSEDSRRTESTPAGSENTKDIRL
Chain of hERG (KCNH2) (Q12809 whole entry): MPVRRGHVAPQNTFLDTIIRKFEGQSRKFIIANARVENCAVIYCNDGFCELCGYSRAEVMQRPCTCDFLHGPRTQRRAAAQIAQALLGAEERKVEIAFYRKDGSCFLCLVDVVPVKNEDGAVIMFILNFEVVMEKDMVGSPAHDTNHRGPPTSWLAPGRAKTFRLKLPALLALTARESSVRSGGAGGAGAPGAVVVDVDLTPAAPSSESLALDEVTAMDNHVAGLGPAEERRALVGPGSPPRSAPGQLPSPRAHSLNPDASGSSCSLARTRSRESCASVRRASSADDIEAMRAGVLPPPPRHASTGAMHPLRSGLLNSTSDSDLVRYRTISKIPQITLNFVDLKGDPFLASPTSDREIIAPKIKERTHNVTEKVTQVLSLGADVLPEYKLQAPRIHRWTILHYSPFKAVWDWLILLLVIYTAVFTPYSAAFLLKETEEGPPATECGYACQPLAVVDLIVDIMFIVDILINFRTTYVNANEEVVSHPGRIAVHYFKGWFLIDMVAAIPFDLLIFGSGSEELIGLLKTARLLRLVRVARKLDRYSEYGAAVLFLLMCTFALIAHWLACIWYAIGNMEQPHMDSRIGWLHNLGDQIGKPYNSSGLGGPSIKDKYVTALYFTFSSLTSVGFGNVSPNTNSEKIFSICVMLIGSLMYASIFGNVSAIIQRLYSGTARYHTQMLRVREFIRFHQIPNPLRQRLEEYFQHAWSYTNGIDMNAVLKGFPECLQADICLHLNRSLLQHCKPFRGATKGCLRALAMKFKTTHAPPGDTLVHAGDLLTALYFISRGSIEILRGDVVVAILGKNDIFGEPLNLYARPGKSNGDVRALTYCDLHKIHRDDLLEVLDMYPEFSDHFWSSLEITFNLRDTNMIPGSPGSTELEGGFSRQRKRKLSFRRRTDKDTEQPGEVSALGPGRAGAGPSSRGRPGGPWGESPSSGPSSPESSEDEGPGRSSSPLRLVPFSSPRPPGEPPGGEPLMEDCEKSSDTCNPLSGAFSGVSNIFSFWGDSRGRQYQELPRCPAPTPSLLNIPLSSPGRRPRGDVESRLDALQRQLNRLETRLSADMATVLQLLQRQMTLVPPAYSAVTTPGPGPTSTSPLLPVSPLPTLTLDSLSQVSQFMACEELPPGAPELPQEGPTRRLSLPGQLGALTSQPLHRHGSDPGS

Molecule `CC(C)(C)CN1CCC2(CC1)CN(c1ccccc1NC(=O)Nc1ccc(OC(F)(F)F)cc1)c1ccccc12` has an IC50 (Rattus norvegicus [1]) of 470 nM.

For `CC(C)(C)CN1CCC2(CC1)CN(c1ccccc1NC(=O)Nc1ccc(OC(F)(F)F)cc1)c1c(O)ccc(C#N)c12`, the Stability (Liver microsome [2]) was 51%, the Stability (Liver microsome [3]) was 59% and the IC50 (Platelet) was 1100 nM. It also gave an IC50 (P2Y purinoceptor 1) of 0.04 nM.

With `CC(C)(C)CN1CCC2(CC1)CN(c1ccccc1NC(=O)Nc1ccc(C(F)(F)F)cc1)c1c(O)ccc(Cl)c12` the Stability (Liver microsome [2]) was 93%, the Stability (Liver microsome [3]) was 93% and the IC50 (Platelet) was 400 nM. For the same molecule, the IC50 (P2Y purinoceptor 1) was 0.08 nM.

`CC(C)(C)CN1CCC2(CC1)CN(c1ccccc1NC(=O)Nc1ccc(OC(F)(F)F)cc1)c1c(O)ccc(Cl)c12` showed a Stability (Liver microsome [2]) of 88%, a Stability (Liver microsome [3]) of 79% and an IC50 (Platelet) of 450 nM. For the same molecule, the IC50 (P2Y purinoceptor 1) was 0.04 nM.

`CC(C)(C)CN1CCC2(CC1)CN(c1ccccc1NC(=O)Nc1nc3ccc(Cl)cc3s1)c1c(O)ccc(Cl)c12` showed a Stability (Liver microsome [2]) of 93%, a Stability (Liver microsome [3]) of 96% and an IC50 (Platelet) of 320 nM. It also gave an IC50 (P2Y purinoceptor 1) of 0.17 nM.

In the case of `CC(C)(C)CN1CCC2(CC1)CN(c1ccccc1NC(=O)Nc1ccc(OC(F)(F)F)cc1)c1cc(O)ccc12`, the IC50 (P2Y purinoceptor 1) is reported as 4.6 nM.

With `CC(C)(C)CN1CCC2(CC1)CN(c1ccccc1NC(=O)Nc1nc3ccc(Cl)nc3s1)c1c(O)ccc(Cl)c12` the fraction unbound [4] was 0.002, the concentration (Blood [5]) was 81 nM and the “fold change (FC)” value (Rattus norvegicus [6]) was 2.5. For the same molecule, the solubility [7] was under 1 µg/mL, the Activity (Rattus norvegicus [8]) was 74% and the half-life [9] was 9.4 h. The concentration (Plasma [10]) was 158000 nM, the Activity (Oryctolagus cuniculus [11]) was “Non-toxic” and the Activity (Rattus norvegicus [12]) was “Dose-dependent effect”. The ED50 (Rattus norvegicus [12]; read-out: ID50 (the source's name)) was 6.6 mg/kg, the Stability (Liver microsome [2]) was 93% and the IC50 (Rattus norvegicus [1]) was 130 nM. For the same molecule, the ED50 (Rattus norvegicus [1]; po, read-out: ID50) was 7.3 mg/kg, the half-life [13] was 8.2 h and the Activity (Oryctolagus cuniculus [14]) was “Non-toxic”. For the same molecule, the Activity (Rattus norvegicus [15]) was “Dose-dependent effect”, the concentration (Plasma [16]) was 24000 nM and the IC50 (P2Y purinoceptor 2) was over 10000 nM. For the same molecule, the fraction unbound [17] was 0.007, the Vd [18] was 2.5 L/kg and the IC50 (P2Y purinoceptor 12) was over 10000 nM. The concentration (Blood [19]) was 39 nM, the Stability (Liver microsome [3]) was 94% and the solubility [20] was 680 µg/mL (≈ 1110 µM). For the same molecule, the IC50 (Platelet) was 130 nM, the Activity (Rattus norvegicus [21]) was “Active” and the “fold change (FC)” value (Rattus norvegicus [22]) was 2.2. It also gave a Vd [23] of 3.3 L/kg, a concentration (Blood [24]) of 7 nM and an Activity (Rattus norvegicus [25]) of 66%. For the same molecule, the fraction unbound [26] was 0.007, the clearance [27] was 4 mL/min/kg and the Activity (Oryctolagus cuniculus [28]) was “Non-toxic”. It also gave a bioavailability [29] of 22%, an IC50 (P2Y purinoceptor 1) of 0.12 nM and a concentration (Plasma [30]) of 62000 nM. The IC50 (P2X purinoceptor 1) was 180 nM, the clearance [31] was 7.7 mL/min/kg and the inhibition at 1 µM (hERG (KCNH2)) was 96%. For the same molecule, the Activity (Rattus norvegicus [32]) was “Dose-dependent effect”, the bioavailability [33] was 27% and the concentration (Blood [34]) was 240 nM.

In the case of `CN(C)S(=O)(=O)c1ccc(O)c2c1C1(CCN(CC(C)(C)C)CC1)CN2c1ccccc1NC(=O)Nc1ccc(OC(F)(F)F)cc1`, the Stability (Liver microsome [2]) is reported as 75%, the Stability (Liver microsome [3]) is reported as 21% and the IC50 (Platelet) is reported as 420 nM. The IC50 (P2Y purinoceptor 1) was 0.13 nM.

Work on `CC(C)(C)CN1CCC2(CC1)CN(c1ccccc1NC(=O)Nc1nc3ccc(F)cc3s1)c1c(O)ccc(Cl)c12` yielded a Stability (Liver microsome [2]) of 89%, a Stability (Liver microsome [3]) of 100% and an IC50 (Platelet) of 230 nM. For the same molecule, the IC50 (P2Y purinoceptor 1) was 0.06 nM.
